Results on 14 compounds are retold here after ChEMBL document CHEMBL4480372, “Design, synthesis, and in vitro and in vivo characterization of 1-{4-[4-(substituted)piperazin-1-yl]butyl}guanidines and their piperidine analogues as histamine H3 receptor antagonists” (Medchemcomm, 2019).

The structures appear in SMILES notation. The source made the active and inactive calls. No cut-off for these calls is given here.

Assay [1] has as its target T1, Histamine H3 receptor (Cavia porcellus, UniProt Q9JI35). In words: Antagonist activity at histamine H3 receptor in guinea pig jejunum assessed as effect on […] inhibition of electrically evoked contraction treated 20 mins after […]. The class given is tissue-based. As to conditions: read-out: pA2 (converted). In outline: (§1)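 Guinea pig jejunum segments (2 cm) were electrically stimulated between platinum electrodes in Krebs buffer gassed with 95% O2/5% CO2 at 37 °C, with isotonic recording under 1.0 g tension. […] After 20 min, cumulative half-log (R)-α-methylhistamine concentration-response curves were recorded until the response stopped changing.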

Assay [2] deals with T2, Histamine H1 receptor (Cavia porcellus, UniProt P31389). In words: (§2) Antagonist activity at histamine H1 receptor in guinea pig ileum preincubated for 10 mins followed by histamine addition during 30 mins equilibration period with washing every 10 mins. The assay is classed as tissue-based. The note with it: read-out: pA2 (converted).
T2 sequence (P31389 whole entry): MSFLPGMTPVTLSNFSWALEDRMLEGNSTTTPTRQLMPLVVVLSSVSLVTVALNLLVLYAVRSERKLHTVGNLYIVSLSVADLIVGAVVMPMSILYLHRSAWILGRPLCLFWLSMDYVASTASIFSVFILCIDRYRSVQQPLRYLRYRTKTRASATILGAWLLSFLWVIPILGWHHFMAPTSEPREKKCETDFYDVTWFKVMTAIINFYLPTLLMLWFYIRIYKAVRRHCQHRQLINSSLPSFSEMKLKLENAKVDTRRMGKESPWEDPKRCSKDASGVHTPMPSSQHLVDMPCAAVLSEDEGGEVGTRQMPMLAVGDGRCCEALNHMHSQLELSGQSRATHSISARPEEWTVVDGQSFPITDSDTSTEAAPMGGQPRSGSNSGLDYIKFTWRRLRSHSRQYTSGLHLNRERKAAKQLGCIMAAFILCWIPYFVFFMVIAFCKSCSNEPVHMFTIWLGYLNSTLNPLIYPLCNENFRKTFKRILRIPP
Assay [3] deals with Rattus norvegicus. Description: Effect on cerebral HNMT activity in rat at 3 mg/kg, sc administered for 5 consecutive days measured at 24 hrs post last dose by radioisotopic assay. The assay is classed as functional, organism-based. An outline of the steps:
(§3)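 Cortex from rats given 3 mg kg⁻¹ per day s.c. for 5 days (n = 8) was taken 24 h after the last dose and homogenized in water. HNMT, MAO-A and MAO-B were measured radioisotopically. MAO-A used 5-[2-14C]hydroxytryptamine as substrate; MAO-B used β-[ethyl-1-¹⁴C]phenylethylamine. Clorgyline and deprenyl (final 10^-9 M) were used as inhibitors. Protein was measured by the Lowry method.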

Assay [4] deals with Histamine H3 receptor (Rattus norvegicus) (UniProt Q9QYN8). In words: Antagonist activity at rat histamine H3 receptor assessed as reduction in dopamine level in rat cortex at 3 mg/kg, sc administered for 5 consecutive days measured at 24 hrs post last dose by RIA or ELISA method. The assay is classed as organism-based. In outline: (§4)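 Male rats aged 9-10 weeks (Wistar or Lewis, n = 8) received 3 mg kg⁻¹ per day s.c. for 5 days. Saline-dosed and ciproxifan-dosed groups were included. Rats were killed 24 h after the last injection. The cerebral cortex was dissected, frozen in liquid nitrogen, stored at -80 °C and homogenized in 3 volumes of water. Dopamine, noradrenaline and serotonin were measured by RIA; histamine by ELISA.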
Chain of Histamine H3 receptor (Rattus norvegicus) (Q9QYN8 whole entry): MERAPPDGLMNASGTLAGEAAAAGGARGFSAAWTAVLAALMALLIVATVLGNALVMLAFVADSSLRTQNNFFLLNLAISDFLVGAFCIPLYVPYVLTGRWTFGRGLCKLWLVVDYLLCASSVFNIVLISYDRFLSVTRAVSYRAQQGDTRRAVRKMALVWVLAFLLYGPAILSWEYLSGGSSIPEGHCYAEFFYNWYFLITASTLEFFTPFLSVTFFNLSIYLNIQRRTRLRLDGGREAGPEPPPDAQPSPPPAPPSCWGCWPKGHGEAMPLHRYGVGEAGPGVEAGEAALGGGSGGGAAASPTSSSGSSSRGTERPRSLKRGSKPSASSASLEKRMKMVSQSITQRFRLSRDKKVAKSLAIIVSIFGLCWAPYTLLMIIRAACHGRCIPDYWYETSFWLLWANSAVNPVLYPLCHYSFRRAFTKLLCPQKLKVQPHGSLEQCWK

For assay [5], the target named is T1, Histamine H3 receptor. In words: Antagonist activity at histamine H3 receptor in guinea pig jejunum assessed as effect on […] inhibition of electrically evoked contraction treated 20 mins after […] and measured after 1 hr equilibration followed by compound wash out every 10 mins. As to conditions: read-out: pA2 (converted). The assay is classed as tissue-based. An outline of the steps:
as §1

Assay [6] has as its target Histamine H3 receptor (Homo sapiens, UniProt Q9Y5N1). Description: Displacement of [3H]-Nalpha-Methylhistamine from recombinant human histamine H3 receptor expressed in HEK293 cells after 1 hr by liquid scintillation counting analysis. The class given is cell-based.
Assay [7] has as its target Histamine H3 receptor (Rattus norvegicus) (UniProt Q9QYN8). Description: Antagonist activity at rat histamine H3 receptor assessed as reduction in histamine level in rat cortex at 3 mg/kg, sc administered for 5 consecutive days measured at 24 hrs post last dose by RIA or ELISA method. The assay is classed as organism-based. In outline:
as §4
For orientation: In an ELISA, binding on a coated surface is turned into a signal by an enzyme label.

Another assay has as its target Histamine H4 receptor (Homo sapiens, UniProt Q9H3N8). Description: Displacement of [3H]histamine from human recombinant histamine H4 receptor expressed in CHO cell membranes after 1 hrs by liquid scintillation counting analysis.
Assay [8] relates to Rattus norvegicus. In words: Reduction in food consumption in Lewis rat at 3 mg/kg, sc administered daily for 5 days relative to control. Further details: scale not given: the % may be the effect or the level left.
Assay [9] addresses T2, Histamine H1 receptor. In words: Antagonist activity at histamine H1 receptor in guinea pig ileum preincubated for 10 mins followed by histamine addition during 30 mins equilibration period with washing every 10 mins. As to conditions: read-out: pA2 (converted).
Assay [10] deals with Histamine H3 receptor (Rattus norvegicus, UniProt Q9QYN8). Description: Displacement of [3H]-Nalpha-Methylhistamine from rat histamine H3 receptor expressed in HEK293T cell membranes after 120 mins by liquid scintillation counting analysis.
Chain of Histamine H3 receptor (Rattus norvegicus, UniProt Q9QYN8) (Q9QYN8 whole entry): as above
Assay [11] has as its target Histamine H3 receptor (Rattus norvegicus) (UniProt Q9QYN8). In words: Antagonist activity at rat histamine H3 receptor assessed as reduction in noradrenaline level in rat cortex at 3 mg/kg, sc administered for 5 consecutive days measured at 24 hrs post last dose by RIA or ELISA method. The class given is organism-based. In outline:
as §4

Assay [12] has as its system Rattus norvegicus. In words: Effect on cerebral MAO activity in rat at 3 mg/kg, sc administered for 5 consecutive days measured at 24 hrs post last dose by radioisotopic assay. The class given is functional, organism-based. An outline of the steps:
as §3

Assay [13] has as its target Histamine H3 receptor (Rattus norvegicus) (UniProt Q9QYN8). In words: Antagonist activity at rat histamine H3 receptor assessed as reduction in serotonin level in rat cortex at 3 mg/kg, sc administered for 5 consecutive days measured at 24 hrs post last dose by RIA or ELISA method. The class given is organism-based. In outline:
as §4

A further assay is filed under the species Homo sapiens. Description: Selectivity ratio of Ki for recombinant human histamine H4 receptor expressed in CHO cell membranes to Ki for recombinant human histamine H3 receptor expressed in HEK293 cells. The assay is classed as cell-based.
The test system of assay [14] is Rattus norvegicus. Description: Reduction in pellet consumption in Wistar rat at 3 mg/kg, sc administered daily for 5 days relative to control. Further details: scale not given: the % may be the effect or the level left. The assay is classed as functional. In outline: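 Male rats aged 9-10 weeks were housed singly in metabolic cages with free access to feed and water. Wistar rats were used for one compound and Lewis rats for the others. After 1 day of adaptation, baseline intake was averaged over 3 days. Dosing was 3 mg kg⁻¹ per day s.c. for 5 days (n = 8), with saline controls (0.2 ml per day). Intake was recorded each morning as g feed per 100 g body mass.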

The target in assay [15] is Histamine H1 receptor (Cavia porcellus) (UniProt P31389). The description is as §2. The assay is classed as tissue-based.
Chain of Histamine H1 receptor (Cavia porcellus) (P31389 whole entry): as the sequence (P31389 whole entry) above

Chain of Histamine H3 receptor (Homo sapiens, UniProt Q9Y5N1) (Q9Y5N1 whole entry): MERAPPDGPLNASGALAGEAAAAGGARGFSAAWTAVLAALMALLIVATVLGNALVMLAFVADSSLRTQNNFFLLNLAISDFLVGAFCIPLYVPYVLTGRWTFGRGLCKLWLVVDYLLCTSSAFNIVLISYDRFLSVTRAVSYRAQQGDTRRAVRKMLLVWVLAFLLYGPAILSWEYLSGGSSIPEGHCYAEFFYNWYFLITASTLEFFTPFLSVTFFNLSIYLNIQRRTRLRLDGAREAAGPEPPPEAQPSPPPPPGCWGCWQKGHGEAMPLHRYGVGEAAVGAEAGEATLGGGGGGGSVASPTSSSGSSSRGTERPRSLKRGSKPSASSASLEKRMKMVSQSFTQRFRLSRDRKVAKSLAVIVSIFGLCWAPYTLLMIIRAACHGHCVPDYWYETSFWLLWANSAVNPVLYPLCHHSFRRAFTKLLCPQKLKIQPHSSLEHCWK
Chain of Histamine H4 receptor (Q9H3N8 whole entry): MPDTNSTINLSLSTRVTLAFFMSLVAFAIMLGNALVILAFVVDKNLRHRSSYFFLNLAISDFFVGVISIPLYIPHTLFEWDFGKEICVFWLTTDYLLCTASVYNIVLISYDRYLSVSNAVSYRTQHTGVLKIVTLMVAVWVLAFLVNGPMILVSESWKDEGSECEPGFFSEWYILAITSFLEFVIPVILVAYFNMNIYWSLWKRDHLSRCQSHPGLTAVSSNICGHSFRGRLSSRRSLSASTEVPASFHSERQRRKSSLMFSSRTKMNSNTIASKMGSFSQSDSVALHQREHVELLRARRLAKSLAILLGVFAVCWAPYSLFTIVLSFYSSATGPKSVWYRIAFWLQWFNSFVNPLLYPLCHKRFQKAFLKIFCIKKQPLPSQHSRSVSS
T1 sequence (Q9JI35 whole entry): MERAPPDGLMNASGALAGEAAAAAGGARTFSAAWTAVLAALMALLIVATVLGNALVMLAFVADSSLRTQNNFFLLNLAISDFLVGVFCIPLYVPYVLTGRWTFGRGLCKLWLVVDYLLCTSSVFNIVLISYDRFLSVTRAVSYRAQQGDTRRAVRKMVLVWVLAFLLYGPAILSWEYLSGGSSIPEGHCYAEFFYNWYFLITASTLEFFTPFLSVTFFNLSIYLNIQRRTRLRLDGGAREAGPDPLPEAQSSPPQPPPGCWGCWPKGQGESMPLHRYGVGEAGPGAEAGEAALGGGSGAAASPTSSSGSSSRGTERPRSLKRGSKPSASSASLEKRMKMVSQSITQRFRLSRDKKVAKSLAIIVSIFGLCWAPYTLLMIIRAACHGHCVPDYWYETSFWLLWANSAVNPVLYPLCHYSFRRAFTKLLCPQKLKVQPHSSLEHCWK

For the compound `N#C/N=C(\N)N(CCCCN1CCN(CCCCCCCOc2ccccc2)CC1)Cc1ccccc1`, the Kb is 50.1 nM at Histamine H3 receptor [1] and 107 nM at Histamine H1 receptor [2].

By Ki is commonly meant the equilibrium dissociation constant of an inhibitor or competing ligand from its target. Turning to `N=C(N)N(CCCCN1CCN(CCCCCCCOc2ccccc2)CC1)Cc1ccc(Cl)cc1`, the result (with Rattus norvegicus [3]; in [7]; in assay [11]; in the assay on Rattus norvegicus [12]) was inactive. For the same compound, the outcome in assay [4] and in assay [13] was Active. In addition, the results for the Kb on Histamine H3 receptor [5] and on Histamine H1 receptor [9] were 15.8 nM and 240 nM, respectively. The Ki on Histamine H3 receptor [6] is 275 nM; at Histamine H4 receptor, 1070 nM; on Histamine H3 receptor [10], 25.1 nM. The same compound had an Activity in the assay with Rattus norvegicus [8] of 13.5%. In the assay listed under Homo sapiens, the Ratio Ki worked out at 3.9.

With `N=C(NCCCCN1CCN(CCCCCCCOc2ccccc2)CC1)NCc1ccccc1`, the results for the Kb on Histamine H3 receptor [1] and at Histamine H1 receptor [2] were 7.94 nM and 79.4 nM, respectively.

As to `N=C(N)N(CCCCN1CCN(CCCCCCCOc2ccccc2)CC1)Cc1ccc(C(F)(F)F)cc1`, the Kb on Histamine H1 receptor [9] was 347 nM.

In the assay with Rattus norvegicus [14], `N=C(N)N(CCCCN1CCN(CCCCCCCOc2ccccc2)CC1)Cc1ccc([N+](=O)[O-])cc1` came in with an Activity of 10%. Moreover, the outcome (in the assay on Rattus norvegicus [3]; in [7]; in [11]; in the assay on Rattus norvegicus [12]) was inactive. Also, the outcome in assay [4] and in [13] was Active. Further, the Kb at Histamine H3 receptor [5] is 3.72 nM; on Histamine H1 receptor [9], 224 nM. Further, the Ki was 145 nM at Histamine H3 receptor [6], 1200 nM on Histamine H4 receptor and 15.8 nM on Histamine H3 receptor [10]. In addition, the Ratio Ki in the assay filed under Homo sapiens stood at 8.3.

For the compound `O=C(c1ccc(OCCCc2c[nH]cn2)cc1)C1CC1`, in the assay with Rattus norvegicus [8], the result was Active.

Regarding `N=C(N)N(CCCCCCCOc1ccccc1)Cc1ccccc1`, the figures for the Kb on Histamine H3 receptor [1] and at Histamine H1 receptor [2] were 1660 nM and 158 nM, respectively.

In the case of `N=C(N)N(CCCCN1CCN(CCCCN(Cc2ccc(C(F)(F)F)cc2)C(=N)N)CC1)Cc1ccc(C(F)(F)F)cc1`, the Kb on Histamine H3 receptor [1] is 10.2 nM; on Histamine H1 receptor [2], 60.3 nM.

For the compound `S=C(NC1CCCCC1)N1CCC(c2cnc[nH]2)CC1` [THIOPERAMIDE], on Histamine H3 receptor [1], the Kb is 1.05 nM.

Regarding `c1ccc(OCCCCCCCN2CCN(CCCCCCCOc3ccccc3)CC2)cc1`, the Kb on Histamine H3 receptor [1] was 1660 nM. In assay [15], the pA2 result was “inactive”.

In the case of `N=C(N)N(CCCCN1CCN(CCCCCCCOc2ccccc2)CC1)Cc1ccccc1`, the outcome (with Rattus norvegicus [3]; in [7]; in assay [11]; in the assay on Rattus norvegicus [12]) was inactive. The outcome (in assay [4]; in the assay on Rattus norvegicus [8]; in assay [13]) was Active. Further, the Ki is 158 nM on Histamine H3 receptor [6], 3240 nM at Histamine H4 receptor and 12.6 nM on Histamine H3 receptor [10]. The Kb at Histamine H1 receptor [9] was 200 nM. In the assay listed under Homo sapiens, the Ratio Ki turned out to be 20.9.

In the case of `N=C(N)N(CCCCC1CCN(CCCCCCCOc2ccccc2)CC1)Cc1ccc(C(F)(F)F)cc1`, the Kb at Histamine H3 receptor [1] was 4.47 nM; at Histamine H1 receptor [2], 126 nM.

`N=C(N)N(CCCCN1CCC(CCCCCCCOc2ccccc2)CC1)Cc1ccc(C(F)(F)F)cc1`: the Kb on Histamine H3 receptor [1] is 12.6 nM; at Histamine H1 receptor [2], 64.6 nM.

As to `N=C(NCCCCN1CCN(CCCCCCCOc2ccccc2)CC1)NCc1ccc(C(F)(F)F)cc1`, the values for the Kb at Histamine H3 receptor [1] and on Histamine H1 receptor [2] were 10.7 nM and 66.1 nM, respectively.
